Measurements from ChEMBL document CHEMBL1158477, “Synthesis, in vivo evaluation, and molecular modeling studies of new pyrazolo[5,1-c][1,2,4]benzotriazine 5-oxide derivatives. Identification of a bifunctional hydrogen bond area related to the inverse agonism” (J Med Chem, 2009).
The source made the active and inactive calls. No cut-off for these calls is given here.

Key:
Mus musculus [1] = experiment: Effect on motor coordination in CD1 albino mouse assessed as number of falls form rotarod at 3 mg/kg, po administered 60 mins before test measured for 30 seconds after 30 mins of drug infusion by rotarod test; format: functional
How it was run: (§1)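 Rota-rod in male CD-1 mice with a pretest. Test substance given po in 1% CMC; falls from the rotating rod counted over 30 s, assessed 30 min after treatment.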

Mus musculus [2] = experiment: Effect on motor coordination in CD1 albino mouse assessed as number of falls form rotarod at 10 mg/kg, po […] measured for 30 seconds after 30 mins of dosing by rotarod test; format: functional; how it was run: as §1
Mus musculus [3] = experiment: Anticonvulsant activity against pentylenetetrazole-induced shock in CD1 albino mouse assessed as shock latency at 3 mg/kg, po preincubated for 30 mins before pentylenetetrazole challenge measured for 30 mins (RVb=253.1 +/- 13 seconds); format: functional
Mus musculus [4] = experiment: Anticonvulsant activity against pentylenetetrazole-induced shock in CD1 albino mouse assessed as shock latency at 10 mg/kg, po preincubated for 30 mins before pentylenetetrazole challenge measured for 30 mins (RVb=253.1 +/- 13 seconds); format: functional
Mus musculus [5] = experiment: Anticonvulsant activity against pentylenetetrazole-induced convulsions in CD1 albino mouse assessed as convulsion latency at 3 mg/kg, po preincubated for 30 mins before pentylenetetrazole challenge measured for 30 mins (RVb=599 +/- 37.6 seconds); format: functional
Mus musculus [6] = experiment: Anticonvulsant activity against pentylenetetrazole-induced convulsions in CD1 albino mouse assessed as convulsion latency at 10 mg/kg, po preincubated for 30 mins before pentylenetetrazole challenge measured for 30 mins (RVb=599 +/- 37.6 seconds); format: functional
Mus musculus [7] = experiment: Effect on spontaneous motility in CD1 albino mouse assessed as number of movement on plane board at 3 mg/kg, po after 30 mins by hole-board test; format: functional
How it was run: (§2)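 Hole-board test in male CD-1 mice: animals placed singly on the board and allowed to explore panel and holes. Test run 30 min after po dosing in 1% CMC (10 mL/kg). Hole entries (curiosity) and plane movements (spontaneous motility) counted; 10 mice per group, compared with CMC controls.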

Mus musculus [8] = experiment: Effect on spontaneous motility in CD1 albino mouse assessed as number of movement on plane board at 10 mg/kg, po after 30 mins by hole-board test; format: functional; how it was run: as §2
Mus musculus [9] = experiment: Effect on explorative capacity in CD1 albino mouse assessed as curiosity-related number of head plugging activity on hole at 3 mg/kg, po after 30 mins by hole-board test; format: functional; how it was run: as §2
Mus musculus [10] = experiment: Effect on explorative capacity in CD1 albino mouse assessed as curiosity-related number of head plugging activity on hole at 10 mg/kg, po after 30 mins by hole-board test; format: functional; how it was run: as §2
Mus musculus [11] = experiment: Anxiogenic activity in CD1 albino mouse at 1 mg/kg, po after 30 mins by light/dark box test; format: functional, organism-based; set-up: dose 1 mg/kg
How it was run: (§3)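 Male CD-1 mice (22-24 g) given test substance po in 1% CMC (10 mL/kg), tested 30 min later in a light/dark box. Transfers between compartments and time spent in the illuminated side were measured. Values are mean ± SEM of 15-20 mice; compared with controls.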

Mus musculus [12] = experiment: Anxiogenic activity in CD1 albino mouse at 3 mg/kg, po after 30 mins by light/dark box test; format: functional, organism-based; set-up: dose 3 mg/kg; how it was run: as §3
Mus musculus [13] = experiment: Anxiogenic activity in CD1 albino mouse at 10 mg/kg, po after 30 mins by light/dark box test; format: functional, organism-based; set-up: dose 10 mg/kg; how it was run: as §3
Mus musculus [14] = experiment: Anxiogenic activity in CD1 albino mouse at 30 mg/kg, po after 30 mins by light/dark box test; format: functional, organism-based; set-up: dose 30 mg/kg; how it was run: as §3
Mus musculus [15] = experiment: Effect on learning and memory process in CD1 albino mouse assessed as improvement in retention latency at 1 mg/kg, po after 24 hrs by passive avoidance test; format: functional, organism-based; set-up: dose 1 mg/kg
How it was run: (§4)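 Step-through passive avoidance in a two-compartment box (lit and dark compartments joined by a guillotine door). Male CD-1 mice dosed po (1% CMC) 30 min before training; retention tested 24 h later. Training and retention latencies recorded; mean ± SEM of 15-20 mice versus controls.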

Mus musculus [16] = experiment: Effect on learning and memory process in CD1 albino mouse assessed as improvement in retention latency at 3 mg/kg, po after 24 hrs by passive avoidance test; format: functional, organism-based; set-up: dose 3 mg/kg; how it was run: as §4
Mus musculus [17] = experiment: Effect on ethanol-induced sleeping time in CD1 albino mouse assessed as increase in duration of loss of righting reflex at 10 mg/kg, po preincubated 30 mins before ethanol challenge; format: functional, organism-based; set-up: dose 10 mg/kg
Mus musculus [18] = experiment: Effect on ethanol-induced sleeping time in CD1 albino mouse assessed as increase in duration of loss of righting reflex at 3 mg/kg, po preincubated 30 mins before ethanol challenge; format: functional, organism-based; set-up: dose 3 mg/kg
Bos taurus = species: Bos taurus; experiment: Displacement of [3H]flumazenil from GABAA/Benzodiazepine receptor in bovine brain at 10 uM
How it was run: (§5)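 Bovine brain membranes; displacement of specific [3H]flumazenil (Ro15-1788) binding. Percent inhibition measured at 10 μM; Ki determined only when inhibition at that concentration exceeded 80%. Ki given as mean ± SEM of five determinations.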

[19] = Displacement of [3H]flumazenil from GABAA/Benzodiazepine receptor in bovine brain; set-up: species or system Bos taurus; how it was run: as §5
Mus musculus [20] = experiment: Anxiogenic activity in CD1 albino mouse at 3 mg/kg, po after 30 mins by light/dark box test in presence of flumazenil; format: functional, organism-based; set-up: dose 3 mg/kg
How it was run: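 Light/dark box in male CD-1 mice. Test substance given po in 1% CMC 30 min before the test, with flumazenil 100 mg/kg ip (saline) co-treatment. Transfers between compartments and time in the lit side recorded. Mean ± SEM of 15-20 mice.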

Mus musculus [21] = experiment: Effect on learning and memory process in CD1 albino mouse assessed as improvement in retention latency at 100 mg/kg, ip after 24 hrs by passive avoidance test; format: functional, organism-based; set-up: dose 100 mg/kg
How it was run: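 Male CD-1 mice treated ip 30 min before training in a step-through passive avoidance box, a lighted compartment joined to a dark one by a guillotine door. Training latency recorded, then retention latency 24 h later. Mean of 15-20 mice per group.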

Mus musculus [22] = experiment: Anticonvulsant activity against pentylenetetrazole-induced shock in CD1 albino mouse assessed as absence of shocks at 1 mg/kg, ip preincubated for 30 mins before pentylenetetrazole challenge measured for 30 mins; format: functional, organism-based; set-up: dose 1 mg/kg
How it was run: (§6)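 Male CD-1 mice (22-24 g), drug in isotonic saline given ip; PTZ 90 mg/kg sc injected 30 min after drug. Occurrence of clonic generalized convulsions noted over 30 min, with shock and convulsion latency recorded. Controls received 1% CMC.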

Mus musculus [23] = experiment: Anticonvulsant activity against pentylenetetrazole-induced convulsions in CD1 albino mouse assessed as absence of convulsions at 1 mg/kg, ip preincubated for 30 mins before pentylenetetrazole challenge measured for 30 mins; format: functional, organism-based; set-up: dose 1 mg/kg; how it was run: as §6
Mus musculus [24] = experiment: Anxiolytic activity in CD1 albino mouse at 1 mg/kg, ip after 20 mins by light/dark box test in presence of flumazenil; format: functional, organism-based; set-up: dose 1 mg/kg
How it was run: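 Male CD-1 mice given drug ip in saline, tested in a light/dark box. Number of transfers between compartments and time spent in the illuminated side recorded. Flumazenil given ip at 100 mg/kg as antagonist.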

Mus musculus [25] = experiment: Effect on ethanol-induced sleeping time in CD1 albino mouse assessed as increase in duration of loss of righting reflex at 1 mg/kg, ip preincubated 30 mins before ethanol challenge; format: functional, organism-based; set-up: dose 1 mg/kg
How it was run: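 Male CD-1 mice given drug ip in saline. Ethanol 4 g/kg ip injected 30 min after drug. Duration of loss of righting reflex taken as sleep time, capped at 210 min. Mean of 15-20 mice per group.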

[O-][n+]1nc2c(I)cnn2c2cc(Oc3ccccc3)ccc21
Activity (Mus musculus [1]): 0.9 | Activity (Mus musculus [2]): 0.6 | Activity (Mus musculus [3]): 264.7 s | Activity (Mus musculus [4]): 243.6 s | Activity (Mus musculus [5]): 516.1 s | Activity (Mus musculus [6]): 345.5 s | Activity (Mus musculus [7]): 73.2 | Activity (Mus musculus [8]): 63.8 | Activity (Mus musculus [9]): 38 | Activity (Mus musculus [10]): 39.8 | Activity (Mus musculus [11]): Active | Activity (Mus musculus [12]): Active | Activity (Mus musculus [13]): Active | Activity (Mus musculus [14]): Active | Activity (Mus musculus [15]): Active | Activity (Mus musculus [16]): Active | Activity (Mus musculus [17]): Active | Activity (Mus musculus [18]): Active | Activity (Bos taurus): > 80% | Ki [19]: 8.6 nM | Activity (Mus musculus [20]): inactive

CCOC(=O)c1ncn2c1CN(C)C(=O)c1cc(F)ccc1-2
Activity (Mus musculus [21]): Active

CN1C(=O)CN=C(c2ccccc2)c2cc(Cl)ccc21
Activity (Mus musculus [22]): Active | Activity (Mus musculus [23]): Active | Activity (Mus musculus [24]): inactive | Activity (Mus musculus [25]): Active
